GSK3B inh: human GSK3beta kinase inhibition; 300,000 tested, 0.038% active; activity score (negative = inhibition), % at 10 µM; P49841; GST-GSK3beta kinase, ADP-Glo luminescence, 60 min; hits give low values;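 active means more than half of replicate wells score below -50%, meaning over 50% inhibition versus plate controls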;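 further: 0% = median DMSO wells and -100% = median GW8510 positive control wells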
Target sequence (P49841 whole entry, looked up): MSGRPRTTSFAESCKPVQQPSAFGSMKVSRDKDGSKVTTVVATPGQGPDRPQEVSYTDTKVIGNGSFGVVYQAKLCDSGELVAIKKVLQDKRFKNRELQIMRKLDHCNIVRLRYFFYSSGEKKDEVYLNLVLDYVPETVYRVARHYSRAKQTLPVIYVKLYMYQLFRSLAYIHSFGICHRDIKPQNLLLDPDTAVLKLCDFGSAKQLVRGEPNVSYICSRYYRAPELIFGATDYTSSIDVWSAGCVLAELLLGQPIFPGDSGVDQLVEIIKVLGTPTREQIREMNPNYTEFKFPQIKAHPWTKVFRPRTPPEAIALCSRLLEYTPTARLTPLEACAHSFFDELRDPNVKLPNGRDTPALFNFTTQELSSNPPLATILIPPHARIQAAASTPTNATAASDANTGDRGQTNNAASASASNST
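Assay system: GST-tagged human GSK3beta kinase, cell-free; Input: 1.6 ng GSK3beta; Medium: Tris/MgCl2 kinase buffer; Timing: 60 min enzyme reaction, room temperature; Signal: ADP-Glo luminescence quantifying ADP generated by kinase; Evaluation: score relative to plate controls; Benchmarks: DMSO neutral wells and GW8510 at 20 µM as positive.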
Dyrk1A ADPGlo: blocks rat Dyrk1A kinase activity; ADP-Glo luminescence, NFATc1 peptide; Q63470; AID 504441; inhibition, % at 12.5 µM; 310,000 tested, 0.43% active; in the data active means inhibition above about 50%;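 further: plate controls were vehicle with enzyme for no effect and no enzyme for full effect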
GSK3 alpha inh: blocks human GSK-3 alpha kinase; inhibition, % at 10 µM; ADP-Glo luminescence, 60 min; P49840; 320,000 tested, 0.1% active;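 active means more than half of replicates show inhibition above 20%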;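 further: GST-tagged GSK-3 alpha with peptide substrate and 25 µM ATP; 0% = DMSO neutral wells and 100% = GW8510 positive control wells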
STK33 kinase inh: blocks human STK33 kinase activity; purified STK33, MBP phosphorylation, ADP-Glo luminescence; 320,000 tested, 0.073% active; AID 2661; inhibition, % at 10 µM; Q9BYT3;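 active means inhibition at or above 25%, using the most active replicate where run in duplicate; inactive means inhibition below 25%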
Dyrk1A artifact: interferes with ADP-Glo luciferase readout without Dyrk1A. shares compounds with Dyrk1A ADPGlo. ADP-Glo luciferase artifact assay, no Dyrk1A, luminescence. AC50, µM (top dose mostly 12 µM), without a hit: top-dose activity change, negative = inhibition. 1,300 tested, under 10 active. AID 588348;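 active means fitted half-maximal dose AC50 no more than ten times the top valid tested dose, with luminescence dropping as dose rises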
* hit, by the source's call; nt = no result given. The full list was thinned out, with hits kept by preference.

SMILES	GSK3B inh	Dyrk1A ADPGlo	GSK3 alpha inh	STK33 kinase inh	Dyrk1A artifact
Cc1cc(Nc2ccccc2)nc2cc(O)ccc12	-4	74*	3	2	10%
Cc1ccc(C(=O)N2CCC(C(=O)c3c(C)cc(C)cc3C)CC2)cc1	2	-5	-3	-3	nt
O=C(OCc1nnc(-c2ccccc2)o1)C1CCN(C(=O)c2ccc(Cl)cc2)CC1	nt	-2	nt	nt	nt
Cc1nc(NC(=O)c2ccccc2)sc1-c1csc(N)n1	-1	60*	3	5	8%
COc1ccc2[nH]c3c(C)c4ccncc4c(C)c3c2c1	3	56*	-1	6	10%
COc1ccc(COC(=O)c2ccc(Cl)c(S(=O)(=O)N3CC(C)OC(C)C3)c2)cc1 (stereo not drawn)	2	4	-1	-2	nt
N=C(N)c1ccc(N=Nc2c(O)ccc3c2[nH]c2ccccc23)cc1	nt	78*	nt	nt	6%
COc1ccc2c(c1)CCc1sc(NC(=O)c3ccco3)nc1-2	-7	68*	-1	2	7%
CCN1CCN(c2cc(C)c3cc(NC(=O)CCC(=O)Nc4ccc(OC)cc4OC)ccc3n2)CC1	0	5	1	-1	nt
COc1ccc(C2C3=C(CC(C)(C)CC3=O)Nc3n[nH]c(C)c32)cc1 (stereo not drawn)	-33	3	41	2	nt
O=C(O)c1cccc(-c2ccc(/C=N/Nc3ccc([N+](=O)[O-])cc3)o2)c1	-2	60*	13	1	8%
O=C(Nc1ccncc1)c1c(Cl)cccc1Cl	nt	-3	-1	-2	nt
Cc1nn(-c2ccc(F)cc2)c(-n2cccc2)c1C(=O)N1CCN(C(=O)c2ccco2)CC1	1	nt	2	-1	nt
N#Cc1nc(-c2ccccc2Cl)oc1NCC1CCCO1 (stereo not drawn)	1	60*	9	0	12%
c1ccc2sc(NN=C3CCCCCC3)nc2c1	1	62*	4	9	9%
COc1ccc2cc(-c3cccnc3)ncc2c1	nt	68*	2	4	12%
NNc1nc2c(Cl)ccc(Cl)c2s1	0	57*	-3	-1	8%
NC(=O)CC(NC(=O)c1ccc(Br)cc1)c1ccc(N2CCN(c3ccccn3)CC2)c([N+](=O)[O-])c1 (stereo not drawn)	-7	3	-3	-1	nt
Cc1ccccc1Cn1c(-c2cncs2)nc2ccccc21	-6	5	-1	-2	nt
Cn1nc(-c2ccccn2)nc2c(=O)n(C)c(=O)nc1-2	-28	81*	9	-1	7%
COc1ccc(S(=O)(=O)Nc2nc3c(s2)CCCC3)cc1	1	0	1	0	nt
COC(=O)c1sc2nc(-c3ccco3)ccc2c1N	4	2	3	2	nt
CCC(C)N=Cc1c(Nc2ccccc2)nc2c(C)cccn2c1=O (stereo not drawn)	0	-5	0	1	nt
CN(C)S(=O)(=O)c1cccc(NC(=S)Nc2cccc3cnccc23)c1	2	56*	nt	nt	8%
CC1=NN(C(=O)CCc2ccc3c(c2)OCO3)C(O)(C(F)(F)F)C1 (stereo not drawn)	-26	6	1	-1	nt
SMILES	GSK3B inh	Dyrk1A ADPGlo	GSK3 alpha inh	STK33 kinase inh	Dyrk1A artifact
Oc1ccc(C=NCCc2ccccc2)cc1	-3	-2	-3	-1	nt
O=S(=O)(c1ccc(N2CCN(CCO)CC2)nc1)N1CCOCC1	-1	3	7	3	nt
CC1(N=Cc2cc(Cl)ccc2O)COP(=O)(Nc2ccccc2)OC1 (stereo not drawn)	nt	4	nt	nt	nt
O=C(Nc1ccc2cn[nH]c2c1)c1ccccc1F	-4	54*	-1	-2	10%
CC(C)C[C@H]1COCCS(=O)(=O)N1Cc1cccc(Cl)c1	-7	51*	6	0	8%
Cc1ccc(N2CN=c3s/c(=C\c4ccccn4)c(=O)n3C2)cc1	0	52*	-1	-1	6%
Cc1cc(C(=O)NCc2csc(-c3ccccc3)n2)no1	0	-3	1	0	nt
COc1ccc(/C=C/C(=O)O)cc1	nt	62*	nt	nt	6%
O=C1CCC(O)CCN1CCSc1ccccc1 (stereo not drawn)	-2	-1	-1	-2	nt
COc1ccc(O)c(-c2cc(-c3ccccc3Cl)[nH]n2)c1	-2	53*	-1	-3	8%
O=C1c2ccccc2C(=O)c2[nH]c(=O)[nH]c21	3	19	4	5	nt
CC(C)NCc1c(O)c(Br)cc2oc3c(c12)CCCC3	nt	4	nt	nt	nt
Cc1nn(C(=O)c2cccc([N+](=O)[O-])c2)c(C)c1Cl	-2	-3	-3	-1	nt
CC(=O)C(Cc1ccccc1)NC(=O)COC(=O)c1cccc(C)c1[N+](=O)[O-] (stereo not drawn)	nt	nt	-1	-1	nt
c1ccc2c(-c3ccncc3)c[nH]c2c1	1	76*	1	7	8%
COc1ccc(S(=O)(=O)N(C)CC(=O)NCCN2CCOCC2)cc1C	0	-1	-1	1	nt
O=C(CC(SCCO)c1ccc2c(c1)OCO2)c1ccco1 (stereo not drawn)	-1	84*	17	2	8%
CC(C)CCOc1ccc(C2(C)NC(=O)NC2=O)cc1 (stereo not drawn)	0	-1	0	1	nt
CCOC(=O)C(CC)n1cnc2c(nnn2-c2ccccc2)c1=O (stereo not drawn)	2	0	1	-1	nt
Cc1ccc(-c2csc3ncnc(SCC(=O)O)c23)cc1	4	76*	0	6	9%
O=C(O)c1cc(N/N=C/c2c(O)ccc3ccccc23)ccc1Cl	1	73*	3	44*	8%
O=C1C(Nc2ccc(O)cc2)=C/C(=N/S(=O)(=O)c2cccs2)c2ccccc21	-7	70*	nt	nt	4%
CC1CCN(c2ncnc3nc[nH]c23)CC1	-6	81*	18	17	8%
C#CCOCCOCCOCCNc1nc(N2CCN(C(=O)CCCCCCCCCCNC(=O)[C@H]([C@@H](C)CC)n3cc(CCCCCN)nn3)CC2)nc(N2CCN(C(=O)CCCCCCCCCCNC(=O)[C@H]([C@@H](C)CC)n3cc(CCCCN=C(N)N)nn3)CC2)n1	nt	29	21	21	nt
Cc1cc2nncn2c2ccccc12	1	57*	-4	1	9%
SMILES	GSK3B inh	Dyrk1A ADPGlo	GSK3 alpha inh	STK33 kinase inh	Dyrk1A artifact
COc1ccc(N2CCN(C(=O)CCc3ccc(S(=O)(=O)NC(C)(C)C)cc3)CC2)cc1	2	4	-1	-1	nt
NC1=NC(=O)/C(=C/c2ccc(-c3ccc(S(N)(=O)=O)cc3)o2)S1	-2	77*	65*	0	13%
COC(=O)c1cccc2c1-c1ccccc1/C2=N/O	-4	57*	17	30*	9%
COC1=CC(=O)c2c(ccc3ncnc(N)c23)C1=O	nt	51*	nt	nt	14%
CC(=O)c1cccc(NC(=O)Nc2nc(C)cc(C)n2)c1	2	-5	0	-1	nt
COc1cccc(/C=N/n2c(C3CCCCC3)n[nH]c2=S)c1O	0	53*	24	2	11%
O=C(Nc1nc(-c2ccncc2)cs1)c1ccco1	2	76*	0	2	6%
O=C(NNC1=C(C(=O)C(F)(F)F)CCC1)c1ccccc1O	1	56*	-2	2	10%
COc1ccc(NC(=O)CSc2ccc3nnc(-c4ccccn4)n3n2)c(OC)c1	-1	-1	1	3	nt
